A selection: hits, their analogues and other compounds. The true share with any hit is near 3.8%.
KCNK9 block = human KCNK9 channel inhibition | Q9NPC2 | HEK293 KCNK9, FluxOR thallium flux fluorescence; hits give low values | B-score at 10 µM | 310,000 tested, 1.2% active;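 active = ratio B-score over 3 SD below the library mean, with starting fluorescence within 5 SD of its mean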;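 also: negative B-score means less thallium flux so channel inhibition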
Kir21 block = Kir2.1 (mouse) channel inhibition; P35561; HEK293-Kir2.1, FluxOR thallium flux fluorescence; hits give low values; B-score at 10 µM; 310,000 tested, 0.85% active;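 active = fluorescence ratio B-score at or below minus 3 SD of library scores, with starting-brightness B-score within 2 SD, cut at about -4.2 in these data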;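 also: channel flux triggered by added potassium and thallium sulfate stimulus; B-score of peak minus minimum fluorescence over baseline after thallium stimulus; more negative B-score means stronger Kir2.1 block with less thallium influx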
KCNQ1 block = human KCNQ1 channel inhibition; CHO-K1 KCNQ1, FluxOR thallium flux fluorescence; hits give high values; B-score at 10 µM; P51787; 310,000 tested, 1.3% active;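 active = compounds whose thallium flux B-score, printed positive for inhibition, exceeds three library SD while starting fluorescence stays within three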;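 also: channel opened by potassium depolarization with thallium stimulus after 20 min compound exposure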
Target sequence (P51787 whole entry, looked up): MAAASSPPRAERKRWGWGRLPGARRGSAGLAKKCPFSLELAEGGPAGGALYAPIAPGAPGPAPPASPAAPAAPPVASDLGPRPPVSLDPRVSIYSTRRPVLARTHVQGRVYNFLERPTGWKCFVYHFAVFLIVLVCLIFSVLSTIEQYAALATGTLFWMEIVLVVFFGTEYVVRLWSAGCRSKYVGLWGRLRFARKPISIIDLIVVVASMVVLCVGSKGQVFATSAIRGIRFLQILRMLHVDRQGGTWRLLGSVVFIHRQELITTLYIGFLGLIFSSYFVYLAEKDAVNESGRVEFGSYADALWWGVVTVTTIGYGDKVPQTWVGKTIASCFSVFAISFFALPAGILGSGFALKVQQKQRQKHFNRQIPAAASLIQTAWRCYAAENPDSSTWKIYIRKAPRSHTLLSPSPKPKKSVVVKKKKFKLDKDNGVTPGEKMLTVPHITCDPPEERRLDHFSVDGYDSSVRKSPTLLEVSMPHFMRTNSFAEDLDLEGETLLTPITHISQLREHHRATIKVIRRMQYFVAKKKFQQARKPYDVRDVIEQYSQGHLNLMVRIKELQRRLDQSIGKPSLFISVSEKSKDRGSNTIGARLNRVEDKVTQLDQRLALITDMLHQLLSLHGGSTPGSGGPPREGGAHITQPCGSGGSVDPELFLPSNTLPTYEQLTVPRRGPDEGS
KCNK3 block = human KCNK3 channel inhibition, primary screen; B-score at 10 µM; CHO-KCNK3 thallium flux, FluxOR fluorescence; hits give low values; 340,000 tested, 0.84% active;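 active = B-score under library mean minus 4 SD, starting fluorescence ratio at most library mean plus 5 SD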;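 also: more negative B-score means stronger inhibition of thallium flux through KCNK3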
KCNQ1 pot = human KCNQ1 channel potentiation or activation; CHO-K1 KCNQ1, thallium flux FluxOR fluorescence; hits give high values; AID 2648; 310,000 tested, 0.35% active; B-score at 10 µM;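 active = fluorescence ratio B-score, a plate-corrected score, at least three library SD, with initial intensity B-score within 5 SD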
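Test system: CHO-K1 cells stably expressing KCNQ1 / Medium: assay buffer / Also added: depolarizing K+/Tl+ stimulus, K2SO4 and Tl2SO4 each 12.5 mM in 5x stock / Incubation: 90 min dye loading and 20 min compound exposure, both at room temperature / Signal: thallium influx via FluxOR fluorescence, kinetic imaging / Evaluation: B score of baseline-normalized fluorescence ratio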
hERG protect = compounds protecting human hERG from proarrhythmic drug block; Q12809; CHO-hERG, FluxOR thallium flux, dofetilide IC70 present; activation (rescue from dofetilide block), less the hit threshold, % at 10 µM; 310,000 tested, 0.51% active; AID 1511;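 active = activation above the mean of controls blocked by dofetilide plus 5 SD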;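 also: thallium influx through hERG after potassium depolarization seen as dye fluorescence rise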
KCNK9 block conf = confirmation of human KCNK9 potassium channel inhibitors. HEK293 KCNK9 cells, FluxOR thallium flux fluorescence. AID 492992. inhibition, % at 10 µM. shares compounds with KCNK9 block. 4,900 tested, 43% active;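 active = thallium signal inhibited by more than 5 SD of the compound-free buffer control wells, on both duplicate plates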;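 also: 0% = assay buffer control wells without compound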
Kir21 sel = mouse Kir2.1 off-target activity of KCNK9 modulators; shares compounds with KCNK9 block; Kir2.1 cells, FluxOR thallium flux fluorescence; inhibition, % at 10 µM; 4,900 tested, 4% active;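 active = thallium signal drop more than 5 SD beyond the mean of the no-compound control wells, seen in both duplicate plates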;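 also: signal is fluorescence rise after thallium addition divided by baseline fluorescence; plate controls were assay buffer only for no effect and full block by chlorpromazine control for full effect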
HEK293 Tl ctr = second counter-screen for KCNK9 modulators: effect in non-induced cells; 4,900 tested, 40% active; shares compounds with KCNK9 block; non-induced KCNK9-HEK293, FluxOR thallium flux; AID 492997; inhibition, % at 10 µM;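 active = thallium signal drop beyond 5 SD of the untreated control mean, on both duplicate plates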;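 also: plate controls were buffer only IC0 wells for no effect and SID17386958 at its maximal inhibitory level for full effect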
Starred values were filed as active, the others as inactive; i = inactive; / = not tested or not shown.

SMILES	KCNK9 block	Kir21 block	KCNQ1 block	KCNK3 block	KCNQ1 pot	hERG protect	KCNK9 block conf	Kir21 sel	HEK293 Tl ctr
CCOC(=O)[C@@H]1[C@H]2COc3ccccc3[C@H]2N2C(=O)N(c3ccc(C(F)(F)F)cc3)C(=O)[C@]12C	-8.6*	-0.6	i	i	i	-12	52%*	i	34%*
CCN(CC)c1nc(C#N)nc(N(CC)CC)n1	i	-0.41	i	i	i	-8	i	i	i
N#Cc1ccccc1S(=O)(=O)N1CCC(C(=O)NCc2ccccc2CN2CCCC2)CC1	/	/	/	i	/	/	/	/	/
CC(c1ccccc1)N1C(=O)c2ccc(C(=O)Nc3ccccc3C(=O)O)cc2C1=O (stereo not drawn)	i	0.06	i	i	i	-18	/	/	/
Cc1ccc(S(=O)(=O)N/N=C/c2ccc(OS(=O)(=O)c3ccc(C)c([N+](=O)[O-])c3)cc2)cc1	i	-2.7	i	i	i	-10	i	i	i
N/C(=N\OC(=O)Cc1ccc(-c2ccccc2)cc1)c1ccncc1	i	-0.96	i	i	i	-6	30%*	i	i
Cc1ccc(O)c(CNc2cccc3cccnc23)c1	-9.7*	0.35	i	i	i	-17	60%*	i	36%*
C/C(CC(=O)Nc1ccc(Cl)c(C(F)(F)F)c1)=N\NC(N)=S	i	0.58	7*	i	i	-15	i	i	i
CC(C)[C@@H]1CC[C@@H](C)C[C@H]1OC(=O)C[n+]1cc(-c2ccc(Cl)cc2)n2c1CCCCC2	-13*	-8.1*	i	i	i	-26	60%*	70%*	i
CCN(CCCNC(=O)c1cc2c(-c3cccc(OC)c3)nn(C)c2s1)Cc1ccccc1	i	-3.9	i	i	i	-13	/	/	/
COC(=O)c1sc(-c2ccc(C(C)(C)C)cc2)cc1NC(=O)c1ccccc1C(=O)O	i	0.02	i	i	i	-26	i	i	i
CCC(c1nnc(SCC(=O)Nc2ccc(C(=O)N(C)C)cc2)n1Cc1ccccc1)N(C)C (stereo not drawn)	i	2.3	i	i	i	-5	/	/	/
O=C(NCCCN1CCCC1=O)C1CCN(S(=O)(=O)c2c(Cl)cccc2Cl)CC1	i	0.92	i	i	i	-10	/	/	/
O=C1c2[nH]nc(-c3ccccc3O)c2C(c2cccc(O)c2)N1Cc1ccco1 (stereo not drawn)	-8.4*	-0.55	i	i	i	-15	26%*	i	30%*
Cc1ccc(N(CCCCN2C(=O)c3ccccc3C2=O)C(=O)c2cccs2)cc1	i	0.3	i	i	i	-11	i	i	i
Cc1cc(NC(=O)CSc2nc3cc(Cl)ccc3s2)no1	i	-0.41	i	i	i	-2	/	/	/
O=C(O)c1ccc(OCCCCCCOC2CCCCO2)cc1 (stereo not drawn)	i	-0.58	i	i	i	-5	/	/	/
NC(=O)N/N=C/c1ccc(-c2cccc(C(F)(F)F)c2)o1	i	0.01	i	i	i	-18	/	/	/
COc1cc(C)nc(N(Cc2ccccc2)S(=O)(=O)c2ccccc2)n1	-16*	0.15	i	i	i	-12	56%*	i	44%*
O=c1c2ccccc2[nH]c(=S)n1CCN1CCCCC1	i	-1.6	i	i	i	-4	/	/	/
CCOC(=O)c1sc(-c2ccc(OC)cc2)cc1NC(C)=O	i	0.3	i	i	i	-2	i	i	i
CCOC(=O)c1c(C)[nH]c(C)c1C(=O)CSc1nc2ccccc2c(=O)n1-c1ccc(F)cc1	-10*	0.05	i	i	i	-15	i	i	i
CC(C)CN1CCC(=O)N(CCSc2ccc(Br)cc2)CC1	i	-1.4	i	i	i	-6	i	i	i
CC(C)N(CCCNC(=O)Cn1c(=O)c2cccn2c2ccc(F)cc21)Cc1ccccc1	i	0.67	i	i	i	-5	/	/	/
CCCCn1c(N)c(N(CCOC)C(=O)c2cc(S(=O)(=O)N3CCCCC3)ccc2C)c(=O)[nH]c1=O	i	2.3	i	i	i	-9	/	/	/

Screening data as filed in PubChem.
